Measurements as given in ChEMBL document CHEMBL1156470, “Inhibition of the activation of multiple serine proteases with a cathepsin C inhibitor requires sustained exposure to prevent pro-enzyme processing” (J Biol Chem, 2007).
Calls of active or inactive are those of the source. The calls are words filed in the database; no cut-off is given here.

Key:
[1] = biological target: Cathepsin S (Homo sapiens, UniProt P25774); assay: Inhibition of human recombinant cathepsin S after 10 mins
[2] = biological target: T1, Pro-cathepsin H (Homo sapiens, UniProt P09668); assay: Inhibition of human recombinant cathepsin H after 10 mins
T1 sequence (P09668 whole entry): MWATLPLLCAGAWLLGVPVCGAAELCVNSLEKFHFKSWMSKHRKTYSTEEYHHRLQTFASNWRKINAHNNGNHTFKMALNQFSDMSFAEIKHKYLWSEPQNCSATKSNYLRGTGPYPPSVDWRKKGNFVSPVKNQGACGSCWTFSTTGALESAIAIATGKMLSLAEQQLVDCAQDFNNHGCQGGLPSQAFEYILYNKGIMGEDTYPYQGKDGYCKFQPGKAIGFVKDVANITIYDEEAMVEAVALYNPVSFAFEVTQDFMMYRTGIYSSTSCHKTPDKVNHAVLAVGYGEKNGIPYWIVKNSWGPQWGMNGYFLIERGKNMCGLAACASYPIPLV

[3] = tested on: U-937; assay: Cytotoxicity against human U937 cells at 30 uM after 72 hrs annexin-V propidium iodide method; type: functional
In short: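 U937 plated at 0.4×10^6 cells/ml, compound in Me₂SO (final 0.5%). Cells harvested and re-seeded every 24 h in medium with freshly added inhibitor, for 72 h. Viability by annexin V-FITC/propidium iodide two-colour flow cytometry; cells negative for both stains counted viable.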

[4] = biological target: Dipeptidyl peptidase 1 (Homo sapiens, UniProt P53634); assay: Inhibition of intracellular cathepsin C active site in human U937 cells assessed as reduction of Ala-4[125I]Phe-DMK labeled 23 kDa protein at 10 uM by autoradiography based pulse chase assay; type: cell-based; settings: U-937
Sequence of Dipeptidyl peptidase 1 (P53634 25-134 limits assumed): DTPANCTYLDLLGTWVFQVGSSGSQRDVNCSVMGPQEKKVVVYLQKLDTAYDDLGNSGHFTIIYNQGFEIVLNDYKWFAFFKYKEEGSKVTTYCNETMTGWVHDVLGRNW
Sequence of Dipeptidyl peptidase 1 (P53634 231-394 limits assumed): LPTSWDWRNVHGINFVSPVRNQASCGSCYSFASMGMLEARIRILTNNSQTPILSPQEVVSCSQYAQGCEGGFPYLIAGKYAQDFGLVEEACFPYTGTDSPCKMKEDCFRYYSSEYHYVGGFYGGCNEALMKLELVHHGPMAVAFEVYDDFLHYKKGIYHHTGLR
Sequence of Dipeptidyl peptidase 1 (P53634 395-463 limits assumed): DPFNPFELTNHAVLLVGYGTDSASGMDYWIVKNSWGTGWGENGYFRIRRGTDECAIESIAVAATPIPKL
In short: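 U937 cells (200,000) preincubated 30 min with 10 μM competitor or 0.5% Me₂SO, then labelled 15 min with 0.5 nM Ala-4-[¹²⁵I]Phe-DMK. Quenched with 1 μM unlabelled probe, washed, and lysed in 20 mM MES pH 6.0, 50 mM NaCl, 0.5% NP-40. Run on reducing 10–20% SDS-PAGE; film exposed 6–24 h.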

[5] = biological target: T2, Neutrophil elastase (Homo sapiens, UniProt P08246); assay: Blockade of neutrophil elastase processing in human U937 cells after 7 days by fluorogenic substrate cleavage assay; type: cell-based, U-937
T2 sequence (P08246 whole entry): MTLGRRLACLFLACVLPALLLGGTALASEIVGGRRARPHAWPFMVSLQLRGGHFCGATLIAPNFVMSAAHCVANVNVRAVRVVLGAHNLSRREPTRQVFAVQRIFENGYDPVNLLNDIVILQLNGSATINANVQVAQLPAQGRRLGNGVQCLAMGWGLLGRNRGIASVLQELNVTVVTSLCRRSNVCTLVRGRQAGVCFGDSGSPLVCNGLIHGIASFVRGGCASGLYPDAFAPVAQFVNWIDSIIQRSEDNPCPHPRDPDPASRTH
In short: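 U937 seeded at 1×10^5 cells/ml with vehicle or inhibitor, passaged and diluted 10-fold into fresh medium with compound on days 3 and 5, harvested day 7. Cells washed and lysed in 20 mM Tris pH 7.5, 100 mM NaCl, 0.2% NP-40. NE rate measured with 400 μM MeOSuc-AAPV-AMC (ex 370/em 450 nm, 10 min). % inhibition vs vehicle, four wells per point.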

[6] = biological target: T3, Myeloblastin (Mus musculus, UniProt Q61096); assay: Inhibition of proteinase-3 activation in beta-estradiol differentiated mouse EcoM-G cells after 24 hrs; type: cell-based
T3 sequence (Q61096 whole entry): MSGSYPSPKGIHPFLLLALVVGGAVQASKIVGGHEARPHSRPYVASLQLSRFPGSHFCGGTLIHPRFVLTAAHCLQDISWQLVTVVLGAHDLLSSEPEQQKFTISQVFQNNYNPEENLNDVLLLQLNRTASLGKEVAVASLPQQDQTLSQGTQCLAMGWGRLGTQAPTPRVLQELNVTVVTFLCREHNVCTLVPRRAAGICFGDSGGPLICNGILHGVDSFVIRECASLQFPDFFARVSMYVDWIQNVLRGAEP
In short: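 EcoM-G cells (cultures <3 months old) washed and seeded at 0.5×10^6 cells/ml without β-estradiol. After 24 h, compound added in Me₂SO (final 0.5%), then cells differentiated a further 24 h, harvested and lysed. NE assayed with 400 μM MeOSuc-AAPV-AMC, CG with 1 mM Suc-AAPF-pNA (405 nm, 5 min), Pr-3 with 10 μM internally quenched substrate (ex 328/em 393 nm), all from the same lysates. IC50 from four-parameter Hill fit.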

Sequence of Cathepsin S (P25774 whole entry): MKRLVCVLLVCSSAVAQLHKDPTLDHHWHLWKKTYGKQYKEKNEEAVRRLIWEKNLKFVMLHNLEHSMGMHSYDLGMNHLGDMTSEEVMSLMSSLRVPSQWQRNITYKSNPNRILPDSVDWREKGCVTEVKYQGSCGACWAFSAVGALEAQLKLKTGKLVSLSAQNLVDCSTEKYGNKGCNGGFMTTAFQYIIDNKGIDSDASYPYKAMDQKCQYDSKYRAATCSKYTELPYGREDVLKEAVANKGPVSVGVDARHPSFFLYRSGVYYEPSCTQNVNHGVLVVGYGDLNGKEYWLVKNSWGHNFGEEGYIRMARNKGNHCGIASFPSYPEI

IC50 [1]: 5900 nM | IC50 [2]: > 50000 nM | Activity [4]: Active | IC50 [5]: 220 nM | IC50 [6]: 140 nM
SMILES: N#C[C@@]1(NC(=O)[C@@H](N)Cc2cccs2)C[C@@H]1c1ccccc1.O=C(O)C(F)(F)F
Activity [3]: 100%
